Assay results from ChEMBL document CHEMBL5705902, “Role of G Protein-Coupled Receptor Kinases 2 and 3 in μ-Opioid Receptor Desensitization and Internalization” (Mol Pharmacol, 2015).
The source made the active and inactive calls. The rule behind the calls is not given here.

Tests used:
[1] = target: Mu-type opioid receptor (Rattus norvegicus) (UniProt P33535); assay: Inhibition of MOPr desensitization in wistar rat LC neuron cells assessed as reduction in the Met-Enk induced desensitization at 30 uM incubated for 15 mins before in the presence of SP600125; format: functional, cell-based
[2] = target: Dual specificity tyrosine-phosphorylation-regulated kinase 1A (Homo sapiens) (UniProt Q13627); assay: Inhibition of human DYRK1A assessed as remaining activity at 1 uM in presence of 32ATP relative to control
In short: (§1)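 Express screen of 52 purified human kinases run as a radioactive filter-binding assay with 32ATP, at 1 μM inhibitor. ATP was at or below each kinase's calculated Km. Activity is given as percent of the activity without inhibitor. Run in duplicate; mean with S.D.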

[3] = target: c-Jun N-terminal kinase, JNK (Homo sapiens) (UniProt P45983+P53779+P45984); assay: Inhibition of JNK (unknown origin) at 1 uM in presence of 32ATP relative to control; format: protein assay; in short: as §1
[4] = target: Serine/threonine-protein kinase 3 (Homo sapiens) (UniProt Q13188); assay: Inhibition of human MST2 assessed as remaining activity at 1 uM in presence of 32ATP relative to control
In short: (§2)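 Express panel of 52 purified human kinases run in vitro. Kinase activity was measured directly by a radioactive filter-binding assay with ³²ATP, at ATP levels at or below each kinase's calculated Km for ATP. The compound was tested at 1 μM. Each assay was run in duplicate, and activity is given as the mean percentage (with S.D.) of activity without inhibitor.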

[5] = target: Casein kinase I isoform delta (Homo sapiens) (UniProt P48730); assay: Inhibition of human CK1delta assessed as remaining activity at 1 uM in presence of 32ATP relative to control; in short: as §1
[6] = target: Aurora kinase B (Homo sapiens) (UniProt Q96GD4); assay: Inhibition of human Aurora B assessed as remaining activity at 1 uM in presence of 32ATP relative to control; in short: as §1
[7] = target: Serine/threonine-protein kinase PAK 4 (Homo sapiens) (UniProt O96013); assay: Inhibition of human PAK4 assessed as remaining activity at 1 uM in presence of 32ATP relative to control; in short: as §2
[8] = target: Mitogen-activated protein kinase 1 (Homo sapiens) (UniProt P28482); assay: Inhibition of human ERK2 assessed as remaining activity at 1 uM in presence of 32ATP relative to control; in short: as §2
[9] = target: RAC-alpha serine/threonine-protein kinase (Homo sapiens) (UniProt P31749); assay: Inhibition of human PKBa assessed as remaining activity at 1 uM in presence of 32ATP relative to control; in short: as §2
[10] = target: Dual specificity mitogen-activated protein kinase kinase 1 (Homo sapiens) (UniProt Q02750); assay: Inhibition of human MKK1 assessed as remaining activity at 1 uM in presence of 32ATP relative to control; in short: as §2
[11] = target: 3-phosphoinositide-dependent protein kinase 1 (Homo sapiens) (UniProt O15530); assay: Inhibition of human PDK1 assessed as remaining activity at 1 uM in presence of 32ATP relative to control
[12] = target: Receptor tyrosine-protein kinase erbB-4 (Homo sapiens) (UniProt Q15303); assay: Inhibition of human HER4 assessed as remaining activity at 1 uM in presence of 32ATP relative to control; in short: as §2
[13] = target: Proto-oncogene tyrosine-protein kinase Src (Homo sapiens) (UniProt P12931); assay: Inhibition of human Src assessed as remaining activity at 1 uM in presence of 32ATP relative to control; in short: as §2
[14] = target: Beta-2 adrenergic receptor (Bos taurus) (UniProt Q28044); assay: Inhibition of bovine beta2-adrenoceptor desensitization in HEK293 cell; format: cell-based; settings: dose 3-30 µM
Chain of Beta-2 adrenergic receptor (Bos taurus) (Q28044 whole entry, looked up): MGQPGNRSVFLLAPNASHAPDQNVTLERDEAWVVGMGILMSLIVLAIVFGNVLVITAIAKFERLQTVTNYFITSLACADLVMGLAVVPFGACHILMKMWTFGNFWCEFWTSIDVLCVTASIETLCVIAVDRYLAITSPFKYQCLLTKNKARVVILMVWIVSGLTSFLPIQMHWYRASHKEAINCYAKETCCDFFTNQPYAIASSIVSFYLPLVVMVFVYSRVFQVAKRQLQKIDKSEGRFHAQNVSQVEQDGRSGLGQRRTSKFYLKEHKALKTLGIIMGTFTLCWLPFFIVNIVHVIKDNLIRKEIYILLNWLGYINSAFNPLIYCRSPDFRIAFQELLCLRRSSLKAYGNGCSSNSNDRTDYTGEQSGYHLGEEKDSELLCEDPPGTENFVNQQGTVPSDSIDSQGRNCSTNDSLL

Chain of Mitogen-activated protein kinase 1 (Homo sapiens) (P28482 whole entry): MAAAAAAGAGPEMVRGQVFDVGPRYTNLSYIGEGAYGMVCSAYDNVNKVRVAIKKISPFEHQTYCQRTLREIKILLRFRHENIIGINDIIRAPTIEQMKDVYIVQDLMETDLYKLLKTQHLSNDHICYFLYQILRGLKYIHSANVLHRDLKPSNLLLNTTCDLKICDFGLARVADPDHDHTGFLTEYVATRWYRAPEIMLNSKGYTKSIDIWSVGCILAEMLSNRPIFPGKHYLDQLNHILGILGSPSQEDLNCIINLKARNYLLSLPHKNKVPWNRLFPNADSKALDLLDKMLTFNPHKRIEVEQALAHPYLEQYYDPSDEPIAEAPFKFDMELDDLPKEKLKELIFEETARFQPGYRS
Chain of 3-phosphoinositide-dependent protein kinase 1 (Homo sapiens) (O15530 whole entry, looked up): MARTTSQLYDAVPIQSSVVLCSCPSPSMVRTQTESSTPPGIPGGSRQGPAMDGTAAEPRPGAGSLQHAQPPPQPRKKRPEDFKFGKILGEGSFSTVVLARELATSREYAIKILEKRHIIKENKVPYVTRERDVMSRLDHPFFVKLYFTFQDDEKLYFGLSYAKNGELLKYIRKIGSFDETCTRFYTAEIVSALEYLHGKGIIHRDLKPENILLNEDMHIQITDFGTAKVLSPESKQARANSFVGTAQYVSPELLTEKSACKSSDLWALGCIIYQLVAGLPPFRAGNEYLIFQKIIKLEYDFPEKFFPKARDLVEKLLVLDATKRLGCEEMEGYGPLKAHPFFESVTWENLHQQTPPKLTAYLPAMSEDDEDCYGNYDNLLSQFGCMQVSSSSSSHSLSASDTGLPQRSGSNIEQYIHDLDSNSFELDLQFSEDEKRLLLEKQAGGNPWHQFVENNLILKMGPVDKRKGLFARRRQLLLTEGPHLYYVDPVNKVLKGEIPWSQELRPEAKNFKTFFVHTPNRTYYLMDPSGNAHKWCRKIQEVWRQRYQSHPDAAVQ
Chain of Mu-type opioid receptor (Rattus norvegicus) (P33535 whole entry): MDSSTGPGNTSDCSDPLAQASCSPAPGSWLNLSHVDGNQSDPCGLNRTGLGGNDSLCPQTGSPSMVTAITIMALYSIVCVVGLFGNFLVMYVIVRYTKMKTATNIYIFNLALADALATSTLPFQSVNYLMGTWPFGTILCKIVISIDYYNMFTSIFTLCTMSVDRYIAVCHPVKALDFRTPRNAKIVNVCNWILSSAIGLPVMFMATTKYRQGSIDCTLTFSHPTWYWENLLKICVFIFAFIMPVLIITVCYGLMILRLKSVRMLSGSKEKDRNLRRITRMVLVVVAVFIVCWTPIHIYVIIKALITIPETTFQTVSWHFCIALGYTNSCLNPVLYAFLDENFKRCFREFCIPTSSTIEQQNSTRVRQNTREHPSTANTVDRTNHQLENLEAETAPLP
Chain of Aurora kinase B (Homo sapiens) (Q96GD4 whole entry): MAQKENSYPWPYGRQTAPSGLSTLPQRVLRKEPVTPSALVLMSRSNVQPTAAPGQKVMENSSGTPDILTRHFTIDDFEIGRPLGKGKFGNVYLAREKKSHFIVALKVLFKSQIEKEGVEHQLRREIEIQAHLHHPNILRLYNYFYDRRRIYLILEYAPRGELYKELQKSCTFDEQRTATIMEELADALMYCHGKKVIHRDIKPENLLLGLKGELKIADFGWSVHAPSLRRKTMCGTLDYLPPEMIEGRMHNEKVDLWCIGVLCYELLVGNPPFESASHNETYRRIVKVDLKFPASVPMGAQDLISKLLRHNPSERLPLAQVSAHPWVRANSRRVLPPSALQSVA
Chain of Dual specificity mitogen-activated protein kinase kinase 1 (Homo sapiens) (Q02750 whole entry): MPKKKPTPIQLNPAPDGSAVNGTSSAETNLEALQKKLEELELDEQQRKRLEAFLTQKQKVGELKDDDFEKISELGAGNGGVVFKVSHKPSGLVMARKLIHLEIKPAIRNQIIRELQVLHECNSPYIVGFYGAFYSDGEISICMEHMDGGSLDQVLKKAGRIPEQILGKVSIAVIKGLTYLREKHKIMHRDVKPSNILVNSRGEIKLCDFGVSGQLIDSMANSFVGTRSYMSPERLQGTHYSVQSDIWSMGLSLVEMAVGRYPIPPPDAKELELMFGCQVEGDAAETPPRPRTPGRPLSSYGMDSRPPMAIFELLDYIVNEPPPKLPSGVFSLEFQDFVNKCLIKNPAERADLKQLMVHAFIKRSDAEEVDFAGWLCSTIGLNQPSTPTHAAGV
Chain of Serine/threonine-protein kinase 3 (Homo sapiens) (Q13188 whole entry): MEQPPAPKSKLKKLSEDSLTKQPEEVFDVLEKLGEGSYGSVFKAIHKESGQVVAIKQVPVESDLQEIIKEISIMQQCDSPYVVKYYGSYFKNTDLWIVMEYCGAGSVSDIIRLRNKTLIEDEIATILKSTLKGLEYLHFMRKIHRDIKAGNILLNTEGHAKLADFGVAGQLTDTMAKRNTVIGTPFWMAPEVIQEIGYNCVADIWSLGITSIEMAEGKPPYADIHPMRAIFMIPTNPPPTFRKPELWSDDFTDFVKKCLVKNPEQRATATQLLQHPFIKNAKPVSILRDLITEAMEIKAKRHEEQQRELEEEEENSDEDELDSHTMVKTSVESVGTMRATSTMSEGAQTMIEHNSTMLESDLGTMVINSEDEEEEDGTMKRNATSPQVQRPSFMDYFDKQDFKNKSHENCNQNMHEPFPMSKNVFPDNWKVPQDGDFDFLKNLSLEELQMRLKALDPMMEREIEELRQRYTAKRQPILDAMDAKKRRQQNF
Chain of RAC-alpha serine/threonine-protein kinase (Homo sapiens) (P31749 whole entry): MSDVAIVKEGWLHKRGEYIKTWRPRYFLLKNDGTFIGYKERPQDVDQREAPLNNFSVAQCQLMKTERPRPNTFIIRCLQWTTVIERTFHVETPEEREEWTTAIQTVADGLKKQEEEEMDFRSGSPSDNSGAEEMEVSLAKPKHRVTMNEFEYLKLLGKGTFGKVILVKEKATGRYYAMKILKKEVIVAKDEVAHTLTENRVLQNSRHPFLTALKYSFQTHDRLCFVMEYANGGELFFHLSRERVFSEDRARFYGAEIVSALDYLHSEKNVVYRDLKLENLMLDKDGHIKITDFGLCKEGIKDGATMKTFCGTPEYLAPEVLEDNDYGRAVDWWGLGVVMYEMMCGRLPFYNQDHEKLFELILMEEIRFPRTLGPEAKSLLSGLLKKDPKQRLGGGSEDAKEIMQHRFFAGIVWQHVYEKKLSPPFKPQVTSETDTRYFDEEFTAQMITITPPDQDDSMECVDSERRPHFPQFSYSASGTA
Chain of Proto-oncogene tyrosine-protein kinase Src (Homo sapiens) (P12931 2-536 limits assumed): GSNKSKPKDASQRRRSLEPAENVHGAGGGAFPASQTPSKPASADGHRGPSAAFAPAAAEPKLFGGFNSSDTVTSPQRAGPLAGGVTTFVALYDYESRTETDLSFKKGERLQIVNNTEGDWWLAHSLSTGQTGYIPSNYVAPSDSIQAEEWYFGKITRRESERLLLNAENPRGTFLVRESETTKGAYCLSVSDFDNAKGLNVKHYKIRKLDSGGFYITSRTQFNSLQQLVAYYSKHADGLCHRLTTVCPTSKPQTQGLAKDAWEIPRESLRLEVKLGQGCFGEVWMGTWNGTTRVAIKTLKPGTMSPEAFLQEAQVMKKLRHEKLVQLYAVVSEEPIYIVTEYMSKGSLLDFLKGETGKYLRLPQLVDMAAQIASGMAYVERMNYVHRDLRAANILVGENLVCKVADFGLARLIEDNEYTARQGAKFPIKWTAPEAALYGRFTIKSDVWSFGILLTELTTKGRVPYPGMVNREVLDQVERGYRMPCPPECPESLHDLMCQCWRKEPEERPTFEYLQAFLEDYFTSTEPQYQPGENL
Chain of Serine/threonine-protein kinase PAK 4 (Homo sapiens) (O96013 whole entry, looked up): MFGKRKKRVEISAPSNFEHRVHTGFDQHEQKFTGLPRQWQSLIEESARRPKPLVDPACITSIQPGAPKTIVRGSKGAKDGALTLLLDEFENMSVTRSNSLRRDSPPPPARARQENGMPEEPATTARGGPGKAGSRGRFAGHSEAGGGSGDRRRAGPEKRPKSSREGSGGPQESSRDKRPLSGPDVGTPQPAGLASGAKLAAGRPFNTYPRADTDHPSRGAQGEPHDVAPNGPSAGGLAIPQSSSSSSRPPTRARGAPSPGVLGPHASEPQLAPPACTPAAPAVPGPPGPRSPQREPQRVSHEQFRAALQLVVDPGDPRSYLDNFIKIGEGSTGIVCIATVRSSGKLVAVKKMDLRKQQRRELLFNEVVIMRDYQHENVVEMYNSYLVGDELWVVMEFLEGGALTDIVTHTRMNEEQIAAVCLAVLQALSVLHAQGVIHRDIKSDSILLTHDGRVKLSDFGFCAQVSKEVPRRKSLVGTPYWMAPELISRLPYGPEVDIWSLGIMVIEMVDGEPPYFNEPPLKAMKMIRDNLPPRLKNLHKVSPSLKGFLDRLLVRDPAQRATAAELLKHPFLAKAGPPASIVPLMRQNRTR

With `Cn1c(CNc2cccc(C(=O)NCc3ccccc3C(F)(F)F)c2)nnc1-c1ccncc1` the inhibition [1] was “inactive”, the Activity [2] was 112% and the inhibition [3] was < 20%. For the same molecule, the Activity [4] was 89%, the Activity [5] was 86% and the Activity [6] was 92%. It also gave an Activity [7] of 101%, an Activity [8] of 81% and an Activity [9] of 83%. The Activity [10] was 88%, the Activity [11] was 93% and the Activity [12] was 86%. For the same molecule, the Activity [13] was 104% and the inhibition [14] was “Dose-Dependent Effect”.
